From ChEMBL document CHEMBL4118270, “Synthesis, in vitro and in silico studies of novel potent urease inhibitors: N-[4-({5-[(3-Un/substituted-anilino-3-oxopropyl)sulfanyl]-1,3,4-oxadiazol-2-yl}methyl)-1,3-thiazol-2-yl]benzamides” (Bioorg Med Chem, 2018)

Assays:
Urease = Urease (Helicobacter pylori, UniProt Q0PXQ5); experiment: Inhibition of Campylobacter pylori urease preincubated for 5 mins followed by urea addition measured after 10 mins by Berthelot assay
How it was run: (§1)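 Modified Berthelot assay in pH 7.0 phosphate buffer. Sample and enzyme (0.135 units) are pre-incubated 5 min at 37 °C. Urea (20 mM stock) is added and incubated 10 min at 37 °C. […] IC50 is fitted from dilution series. Mean ± SEM, n = 3.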

[1] = target: Urease (Helicobacter pylori) (UniProt Q0PXQ5); experiment: Inhibition of Campylobacter pylori urease preincubated for 5 mins followed by urea addition measured after 10 mins by Berthelot assay relative to control; set-up: concentration or dose not given beside the values; how it was run: as §1
Urease (Helicobacter pylori), sequence (Q0PXQ5 as listed by the source): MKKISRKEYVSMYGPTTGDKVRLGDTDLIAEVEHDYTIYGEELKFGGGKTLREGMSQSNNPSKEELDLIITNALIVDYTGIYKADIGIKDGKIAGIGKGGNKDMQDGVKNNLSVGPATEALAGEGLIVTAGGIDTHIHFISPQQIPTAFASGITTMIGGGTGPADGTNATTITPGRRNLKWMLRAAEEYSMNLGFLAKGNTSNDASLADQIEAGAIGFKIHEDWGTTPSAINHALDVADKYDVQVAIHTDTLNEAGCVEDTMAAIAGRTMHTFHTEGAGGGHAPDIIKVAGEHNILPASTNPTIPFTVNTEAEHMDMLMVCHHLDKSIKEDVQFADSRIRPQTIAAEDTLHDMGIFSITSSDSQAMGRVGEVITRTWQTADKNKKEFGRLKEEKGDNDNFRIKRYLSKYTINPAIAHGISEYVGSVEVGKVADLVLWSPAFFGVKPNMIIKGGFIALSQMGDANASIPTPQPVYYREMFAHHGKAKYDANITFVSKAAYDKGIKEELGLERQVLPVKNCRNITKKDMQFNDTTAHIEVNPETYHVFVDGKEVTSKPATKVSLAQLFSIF

Urease, sequence (Q0PXQ5 whole entry): as the sequence (Q0PXQ5 as listed by the source) above

| SMILES | IC50 (Urease) | inhibition [1] |
| --- | --- | --- |
| CCc1ccccc1NC(=O)CCSc1nnc(Cc2csc(NC(=O)c3ccccc3)n2)o1 | 2.58 µM | 98.7% |
| Cc1cccc(NC(=O)CCSc2nnc(Cc3csc(NC(=O)c4ccccc4)n3)o2)c1C | 48.2 µM | 69.8% |
| O=C(CCSc1nnc(Cc2csc(NC(=O)c3ccccc3)n2)o1)Nc1ccccc1 | 2.95 µM | 98.5% |
| Cc1ccccc1NC(=O)CCSc1nnc(Cc2csc(NC(=O)c3ccccc3)n2)o1 | 7.47 µM | 98.2% |
| Cc1cccc(C)c1NC(=O)CCSc1nnc(Cc2csc(NC(=O)c3ccccc3)n2)o1 | 2.79 µM | 98.5% |
| NC(N)=S [THIOUREA] | 21.1 µM |  |
| Cc1cccc(NC(=O)CCSc2nnc(Cc3csc(NC(=O)c4ccccc4)n3)o2)c1 | 12.2 µM | 84.8% |
| Cc1cc(C)cc(NC(=O)CCSc2nnc(Cc3csc(NC(=O)c4ccccc4)n3)o2)c1 | 52.1 µM | 64.8% |
| CCOc1ccc(NC(=O)CCSc2nnc(Cc3csc(NC(=O)c4ccccc4)n3)o2)cc1 | 23.2 µM | 88.8% |
| CCc1ccc(NC(=O)CCSc2nnc(Cc3csc(NC(=O)c4ccccc4)n3)o2)cc1 | 43.2 µM | 74.2% |
| Cc1ccc(C)c(NC(=O)CCSc2nnc(Cc3csc(NC(=O)c4ccccc4)n3)o2)c1 | 15.2 µM | 77.9% |
| Cc1ccc(NC(=O)CCSc2nnc(Cc3csc(NC(=O)c4ccccc4)n3)o2)cc1C | 34.2 µM | 76.5% |
| Cc1ccc(NC(=O)CCSc2nnc(Cc3csc(NC(=O)c4ccccc4)n3)o2)cc1 | 29.2 µM | 76.4% |
